Screens as filed in PubChem BioAssay.
This is a sample that favours compounds with a hit; in the whole collection about 1% have one here.
KLK5 inh = inhibitors of human kallikrein 5 | recombinant hK5, fluorogenic AMC substrate cleavage | Q9Y337 | inhibition, % at 5 µM | 210,000 compounds, 0.59% hits | AID 873;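 active = inhibition of 40% or more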;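 also: 0% = enzyme controls without compound and 100% = no-enzyme blanks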
FXIIa inh = factor XIIa (human) inhibition; 220,000 compounds, 0.3% hits; P00748; purified FXIIa, Boc-QGR-AMC fluorogenic substrate, 2 h; AID 800; inhibition, % at 5 µM; in the data active = inhibition above about 40%;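 also: 0% = enzyme with no compound and 100% = blank without enzyme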
Thrombin inh = blocks human thrombin protease activity. alpha-thrombin, Boc-VPR-AMC fluorogenic substrate cleavage. inhibition, % at 5 µM. 220,000 compounds, 0.26% hits. AID 1046;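 active = inhibition at or above 40%; inactive = inhibition below 40%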;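 also: 0% = enzyme with no compound and 100% = wells without enzyme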
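Material: Human alpha-thrombin protein | Buffer or medium: pH 7.5 Tris-saline with Tween 20 | Reagent: Boc-VPR-AMC substrate, 15 µM final | Schedule: Reaction at ambient temperature | Detection: AMC fluorescence at 355 nm excitation and 460 nm emission | Evaluation: Percent inhibition scaled between no-compound controls and no-enzyme blanks | Controls: no-compound enzyme wells and no-enzyme blanks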
FXIa inh = blocks human coagulation factor XIa protease activity; P03951; purified FXIa, Boc-Glu-Ala-Arg-AMC fluorogenic substrate; inhibition, % at 5 µM; 220,000 compounds, 0.14% hits;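 active = inhibition of at least 40%; inactive = inhibition below 40%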;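 also: fluorescence of freed AMC excited at 355 nm; 0% = enzyme without compound and 100% = no enzyme blank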
The depositor's hits bear a star; / = no result shown.

SMILES	KLK5 inh	FXIIa inh	Thrombin inh	FXIa inh
CC(C)N(CCc1ccncc1)C(=O)Nc1ccc(Cl)c(Cl)c1	-13	15	-1	6
CC(=O)n1nc(-c2cccc(C)c2)nc1SCC(=O)Nc1ccccc1	-6	13	77*	-1
O=C(Cn1ncc2c1-c1ccccc1OC2)Nc1ccc(Cl)cn1	52*	27	-2	4
CCN(CC)C(=O)Cn1cc(SCC(=O)NC2CCCC2)c2ccccc21	-1	9	1	1
Cc1cc(C(=O)Nc2ccc3c(c2)CCC3)c2ccccc2n1	-4	4	-5	-1
COc1ccc(C(=S)N2CCN(C)CC2)cc1Br	7	6	2	7
CCOC(=O)C(C)Sc1nnc(Cc2cc(=O)[nH]c(=O)[nH]2)n1-c1ccc(Cl)cc1 (stereo not given)	-5	10	-1	8
Cc1ccc(NC(=S)NCCc2ccccc2)nc1	10	13	-1	54*
CC(=O)c1cccc(NC(=O)C23CC4CC(C2)CC(n2cncn2)(C4)C3)c1	-5	17	0	12
Cn1c(SCC(=O)NCc2cccs2)nnc1-c1cccs1	52*	15	16	10
COC(=O)NNC(=S)NCc1ccccc1	-21	13	1	4
COC(=O)c1nc(NC(=O)C(C)(C)C)n[nH]1	2	11	56*	-26
CC(=O)NN1C(=O)/C(=C\c2ccccc2)SC1=S	89*	-1	3	-3
Cc1ccc(CN2CCN(/N=C\C=C\c3ccccc3)CC2)cc1	-2	2	-5	-1
O=C(CC1(O)C(=O)Nc2ccc(Br)cc21)c1ccc2c(c1)OCO2 (stereo not given)	-5	15	50*	4
OC(CNc1ccccc1)COc1ccc(OCC(O)CNc2ccccc2)cc1 (stereo not given)	58*	14	0	2
Cc1ccnc(NS(=O)(=O)c2ccc(NC(=O)c3ccc4c(c3)OCCO4)cc2)n1	-8	-1	-12	-7
Cc1cc(NC(=O)COC(=O)C2CCN(S(=O)(=O)c3c(Cl)cccc3Cl)CC2)no1	15	43*	-1	19
C/C(=N\NC(=S)NCc1ccccc1)c1ccc(C#N)cc1	54*	32	17	24
O=C(Nc1cccc(C(F)(F)F)c1)N1CCN(C(=O)Nc2cccc(C(F)(F)F)c2)CC1	55*	27	21	15
CC1(C)C2CCC(C2)C1(C)N=C1OC(CCl)CS1 (stereo not given)	52*	22	14	53*
O=C(c1cccc([N+](=O)[O-])c1)n1nc(-c2ccccc2)nc1NCc1ccccc1	-8	6	67*	10
COc1ccc(-n2c(O)c(C=Nc3ccccc3)c3ccccc3c2=O)cc1	3	9	40*	-2
O=C1NCCN(C(=O)CCc2nnc(-c3ccsc3)o2)C1c1ccc(F)cc1 (stereo not given)	/	2	-8	-4
CCC(=O)n1nc(-c2ccccc2)nc1SCC(=O)Nc1ccc(C)cc1	-22	28	52*	22
SMILES	KLK5 inh	FXIIa inh	Thrombin inh	FXIa inh
CN(C(=O)c1ccncc1)c1nnc(-c2cccnc2)s1	-17	-2	-8	-7
COc1ccc(S(=O)(=O)Nc2ccc(CC#N)cc2)cc1	43*	34	15	7
COc1cccc(C(=O)SC2=NCCS2)c1	60*	22	14	21
Cc1cccc2c(=O)c(C(=O)NCCCN3CCOCC3)c[nH]c12	-1	18	0	11
O=C(CN(Cc1ccccc1)S(=O)(=O)c1ccc(F)cc1)NCCC1=CCCCC1	-5	22	6	2
COCCCn1cn[nH]c1=S	63*	22	-8	28
C=CCN1C(=O)/C(=C\c2ccco2)C(C(=O)OC)=C1C	-10	14	11	16
CCCCCC(=O)Nc1cccc(C2=NOC3(C2)C[C@H](C(N)=O)N(C(=O)c2ccccc2C(=O)c2ccccc2)C3)c1 (stereo not given in full)	3	9	-2	2
C=CCn1cnc2scc(-c3ccc(C)cc3)c2c1=O	-31	21	-13	-4
